{"source": "ChEMBL document CHEMBL2034818", "about": "“Synthesis and evaluation of boronic acids as inhibitors of Penicillin Binding Proteins of classes A, B and C” (Bioorg Med Chem, 2012)", "key": {"[1]": {"target": "D-alanyl-D-alanine carboxypeptidase (Actinomadura sp. R39) (UniProt P39045)", "sequence (P39045 whole entry)": "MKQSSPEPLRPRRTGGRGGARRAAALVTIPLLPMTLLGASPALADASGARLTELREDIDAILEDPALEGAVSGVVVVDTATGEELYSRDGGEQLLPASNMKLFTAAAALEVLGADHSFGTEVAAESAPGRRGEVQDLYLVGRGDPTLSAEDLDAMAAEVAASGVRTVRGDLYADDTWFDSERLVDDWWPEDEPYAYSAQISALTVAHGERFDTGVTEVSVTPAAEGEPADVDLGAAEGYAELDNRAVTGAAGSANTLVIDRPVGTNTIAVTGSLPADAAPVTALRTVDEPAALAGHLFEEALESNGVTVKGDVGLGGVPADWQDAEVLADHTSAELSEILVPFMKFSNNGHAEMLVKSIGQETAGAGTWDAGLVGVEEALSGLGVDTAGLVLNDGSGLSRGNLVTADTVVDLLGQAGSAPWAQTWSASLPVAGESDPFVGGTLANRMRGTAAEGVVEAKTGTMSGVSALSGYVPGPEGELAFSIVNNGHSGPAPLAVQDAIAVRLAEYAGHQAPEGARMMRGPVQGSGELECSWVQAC", "assay": "Inhibition of Actinomadura sp. R39 PBP using S2d as substrate assessed as residual activity at 1 mM incubated for 60 mins prior to substrate addition by DTNB-based spectrophotometry", "method_in_brief": "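R39 (Actinomadura, prepared per Granier), 3.5 nM, pre-incubated with inhibitor 60 min at 25 °C in 10 mM sodium phosphate pH 7.2, 100 mM NaCl, 100 mM D-alanine, 0.01 mg/mL BSA; inhibitors from DMF stock, 1% DMF final. Residual activity from initial rate of S2d (1 mM) hydrolysis with DTNB (1 mM), read at 412 nm, corrected for spontaneous hydrolysis; triplicates, uninhibited control six replicates per plate.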"}, "[2]": {"target": "T1, Penicillin-binding protein 2X (Streptococcus pneumoniae R6) (UniProt P59676)", "T1 sequence (whole entry)": "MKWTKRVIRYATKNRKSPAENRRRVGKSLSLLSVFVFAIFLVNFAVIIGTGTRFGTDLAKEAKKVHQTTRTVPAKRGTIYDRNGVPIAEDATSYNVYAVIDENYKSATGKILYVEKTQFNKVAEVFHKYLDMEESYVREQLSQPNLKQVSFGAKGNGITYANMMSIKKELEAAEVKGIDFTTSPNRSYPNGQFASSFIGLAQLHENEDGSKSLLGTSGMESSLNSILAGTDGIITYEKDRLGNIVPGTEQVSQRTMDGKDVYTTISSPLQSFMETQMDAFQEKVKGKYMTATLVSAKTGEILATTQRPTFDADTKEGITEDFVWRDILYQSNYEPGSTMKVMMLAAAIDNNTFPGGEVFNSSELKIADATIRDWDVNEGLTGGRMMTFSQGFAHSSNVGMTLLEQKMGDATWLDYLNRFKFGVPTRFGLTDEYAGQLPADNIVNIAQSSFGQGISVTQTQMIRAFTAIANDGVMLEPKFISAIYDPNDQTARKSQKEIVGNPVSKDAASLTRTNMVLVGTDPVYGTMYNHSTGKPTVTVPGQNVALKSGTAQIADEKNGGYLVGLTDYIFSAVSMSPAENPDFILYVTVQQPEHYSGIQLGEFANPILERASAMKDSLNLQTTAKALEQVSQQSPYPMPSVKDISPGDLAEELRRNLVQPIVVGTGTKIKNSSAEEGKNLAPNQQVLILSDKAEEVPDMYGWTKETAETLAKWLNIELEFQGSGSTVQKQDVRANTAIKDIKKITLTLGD", "assay": "Inhibition of penicillin-sensitive Streptococcus pneumoniae R6 PBP2x using S2d as substrate assessed as residual activity at 1 mM incubated for 60 mins prior to substrate addition by DTNB-based spectrophotometry", "method_in_brief": "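S. pneumoniae PBP2x-R6, 0.09 µM, pre-incubated with inhibitor in 10 mM sodium phosphate pH 7.0 with 0.01 mg/mL BSA, 60 min, 25 °C; 1% DMF final. S2d (1 mM) plus DTNB (1 mM) then added; residual activity taken from initial hydrolysis rate at 412 nm, corrected for spontaneous hydrolysis; triplicates, six no-inhibitor controls per plate.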"}, "[3]": {"tested_on": "Staphylococcus aureus", "assay": "Inhibition of penicillin-resistant Staphylococcus aureus PBP2a assessed as residual activity at 1 mM incubated for 4 hrs prior to prior to fluoresceyl-ampicillin labelling measured after 20 mins by SDS-PAGE analysis"}, "[4]": {"tested_on": "Enterococcus faecium", "assay": "Inhibition of penicillin-resistant Enterococcus faecium PBP5fm assessed as residual activity at 1 mM incubated for 4 hrs prior to prior to fluoresceyl-ampicillin labelling measured after 20 mins by SDS-PAGE analysis"}, "[5]": {"tested_on": "Streptococcus pneumoniae", "assay": "Inhibition of Streptococcus pneumoniae PBP1b assessed as residual activity at 100 uM incubated for 60 mins prior to fluoresceyl-ampicillin labelling measured after 20 mins by SDS-PAGE analysis in the presence of triton X 100", "method_in_brief": "(§1)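 Assay A: purified S. pneumoniae PBP1b (0.7 µM) pre-incubated with inhibitor in 10 mM sodium phosphate pH 7.0, 60 min, 25 °C, 0.01% Triton X-100. Remaining active enzyme labelled with fluoresceyl-ampicillin (10 µM), 20 min; reaction stopped, run on SDS-PAGE, fluorescence of the band quantified as residual activity.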"}, "[6]": {"target": "T2, Penicillin-binding protein 2x (Streptococcus pneumoniae serotype 4 (strain ATCC BAA-334 / TIGR4)) (UniProt P14677)", "T2 sequence (whole entry)": "T1 sequence (whole entry) with M385T", "assay": "Inhibition of penicillin-resistant Streptococcus pneumoniae 5204 PBP2x using S2d as substrate assessed as residual activity at 1 mM incubated for 4 hrs prior to substrate addition by DNTB-based spectrophotometry"}, "[7]": {"tested_on": "Streptococcus pneumoniae", "assay": "Inhibition of Streptococcus pneumoniae PBP1b assessed as residual activity at 1mM incubated for 60 mins prior to fluoresceyl-ampicillin labelling measured after 20 mins by SDS-PAGE analysis in the presence of triton X 100", "method_in_brief": "as §1"}, "[8]": {"assay": "Inhibition of Streptococcus pneumoniae PBP1b incubated for 60 mins prior to fluoresceyl-ampicillin labelling measured after 20 mins by SDS-PAGE analysis in the presence of triton X 100", "method_in_brief": "as §1"}, "[9]": {"assay": "Inhibition of Streptococcus pneumoniae PBP1b using PATP thioester as substrate incubated for 60 mins prior to substrate addition by DNTB-based spectrophotometry in the presence of triton X 100", "method_in_brief": "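Assay B: S. pneumoniae PBP1b (0.2 µM) pre-incubated with inhibitor 60 min at 25 °C in 10 mM sodium phosphate pH 7.0, 100 mM D-alanine, 0.01 mg/mL BSA, 0.01% Triton X-100. Residual activity from initial rates of PATP thioester (5 mM) hydrolysis with DTNB (1.0 mM); IC50 by non-linear regression of residual activity across concentrations.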"}, "[10]": {"tested_on": "Streptococcus pneumoniae", "assay": "Inhibition of Streptococcus pneumoniae PBP1b using PATP thioester as substrate assessed as residual activity at 1 mM incubated for 60 mins prior to substrate addition by DNTB-based spectrophotometry", "method_in_brief": "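PBP1b (0.2 µM) pre-incubated with inhibitor for 60 min at 25 °C in 10 mM sodium phosphate pH 7.0, 100 mM D-alanine, 0.01 mg/mL BSA. PATP thioester (5 mM) and DTNB (1.0 mM) then added. Residual activity derived from initial hydrolysis rates against no-inhibitor controls.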"}, "[11]": {"target": "T3, D-alanyl-D-alanine carboxypeptidase (Actinomadura sp. R39, UniProt P39045)", "T3 sequence (P39045 whole entry)": "as the sequence (P39045 whole entry) above", "assay": "Inhibition of Actinomadura sp. R39 PBP using S2d as substrate incubated for 60 mins prior to substrate addition by DTNB-based spectrophotometry", "method_in_brief": "(§2)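 PBP purified per earlier method. Pre-incubation: enzyme with inhibitor (DMF stock, 1% DMF final) at 25 °C for 60 min. Buffer for R39 (3.5 nM): 10 mM sodium phosphate pH 7.2, 100 mM NaCl, 100 mM D-alanine, 0.01 mg/mL BSA. Buffer for PBP2xR6: 10 mM sodium phosphate pH 7.0, 0.01 mg/mL BSA. S2d (1 mM) and DTNB (1 mM) then added. Initial hydrolysis rate read at 412 nm. Triplicates. IC50 by non-linear regression of residual activity over a concentration range, with 0.01% Triton X-100.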"}, "[12]": {"target": "T3, D-alanyl-D-alanine carboxypeptidase", "assay": "Binding affinity to Actinomadura sp. R39 PBP"}, "[13]": {"target": "T4, Penicillin-binding protein 2X (Streptococcus pneumoniae R6, UniProt P59676)", "T4 sequence (P59676 whole entry)": "T1 sequence (whole entry)", "assay": "Inhibition of penicillin-sensitive Streptococcus pneumoniae R6 PBP2x using S2d as substrate incubated for 60 mins prior to substrate addition by DTNB-based spectrophotometry", "method_in_brief": "as §2"}}, "note": "Changes are numbered by the printed parent chain."}
{"smiles": "O=C(CCc1ccccc1)NCB(O)O", "values": [{"measurement": "Activity", "setting": "[1]", "value": 51, "unit": "%"}, {"measurement": "Activity", "setting": "[2]", "value": 71, "unit": "%"}, {"measurement": "Activity", "setting": "[3]", "value": 83, "unit": "%"}, {"measurement": "Activity", "setting": "[4]", "value": 79, "unit": "%"}, {"measurement": "Activity", "setting": "[5]", "value": 95, "unit": "%"}, {"measurement": "Activity", "setting": "[6]", "value": 99, "unit": "%"}, {"measurement": "Activity", "setting": "[7]", "value": 0, "unit": "%"}]}
{"smiles": "COc1cccc(C(=O)NCB(O)O)c1", "values": [{"measurement": "Activity", "setting": "[1]", "value": 50, "unit": "%"}, {"measurement": "Activity", "setting": "[2]", "value": 55, "unit": "%"}, {"measurement": "Activity", "setting": "[3]", "value": 91, "unit": "%"}, {"measurement": "Activity", "setting": "[4]", "value": 89, "unit": "%"}, {"measurement": "Activity", "setting": "[6]", "value": 101, "unit": "%"}, {"measurement": "Activity", "setting": "[7]", "value": 23, "unit": "%"}, {"measurement": "IC50", "setting": "[8]", "value": 79, "unit": "µM"}]}
{"smiles": "COc1cccc(OC)c1C(=O)NCB(O)O", "values": [{"measurement": "IC50", "setting": "[9]", "value": "> 1000", "unit": "µM"}, {"measurement": "Activity", "setting": "[10]", "value": 67, "unit": "%"}, {"measurement": "Activity", "setting": "[1]", "value": 0, "unit": "%"}, {"measurement": "Activity", "setting": "[2]", "value": 26, "unit": "%"}, {"measurement": "IC50", "setting": "[11]", "value": 1300, "unit": "nM"}, {"measurement": "Activity", "setting": "[6]", "value": 100, "unit": "%"}, {"measurement": "Ki", "setting": "[12]", "value": 1500, "unit": "nM"}, {"measurement": "IC50", "setting": "[13]", "value": 278, "unit": "µM"}]}
{"smiles": "Cc1ccccc1C(=O)NCB(O)O", "values": [{"measurement": "IC50", "setting": "[9]", "value": 18, "unit": "µM"}, {"measurement": "Activity", "setting": "[1]", "value": 45, "unit": "%"}, {"measurement": "Activity", "setting": "[2]", "value": 70, "unit": "%"}, {"measurement": "Activity", "setting": "[3]", "value": 88, "unit": "%"}, {"measurement": "Activity", "setting": "[4]", "value": 85, "unit": "%"}, {"measurement": "Activity", "setting": "[5]", "value": 27, "unit": "%"}, {"measurement": "Activity", "setting": "[6]", "value": 105, "unit": "%"}]}
